# Results as given in ChEMBL document CHEMBL1287645, “Synthesis and anti-prion activity evaluation of aminoquinoline analogues” (Eur J Med Chem, 2010).
# Active and inactive are the calls of the source. The rule behind the calls is not given here.
# How the values were obtained:
# [1] = target: Major prion protein (Mesocricetus auratus) (UniProt P04273); experiment: Inhibition of Syrian hamster prion protein (109-149) aggregation assessed as changes in light scattering at 1 uM by spectrofluorimetric analysis relative to control
# Major prion protein (Mesocricetus auratus), sequence (P04273 whole entry): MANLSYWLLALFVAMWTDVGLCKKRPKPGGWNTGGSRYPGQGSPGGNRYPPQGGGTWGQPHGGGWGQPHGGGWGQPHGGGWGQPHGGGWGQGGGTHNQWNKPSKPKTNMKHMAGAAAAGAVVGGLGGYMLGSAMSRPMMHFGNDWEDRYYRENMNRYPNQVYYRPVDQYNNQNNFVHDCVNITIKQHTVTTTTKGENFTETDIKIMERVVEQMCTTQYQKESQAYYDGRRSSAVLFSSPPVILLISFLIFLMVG
# Method in brief: (§1)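 Synthetic hamster PrP 109–149 peptide was solubilized in 50 mM MES pH 5.0 with 6 M urea and 10 mM SDS, where it stays unfolded. It was diluted at least 100-fold to 0.5 µM in 50 mM MES pH 5.0 containing increasing compound concentrations. Light scattering (450 nm excitation/emission) was followed over time. Maximum scattering was normalized to the no-compound control (100% aggregation) and to the peptide in 6 M urea (0%). Values are means of three independent measurements.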
# [2] = target: Major prion protein (Mesocricetus auratus) (UniProt P04273); experiment: Inhibition of Syrian hamster prion protein (109-149) aggregation assessed as compound concentration required to inhibit 50% aggregation by spectrofluorimetric analysis; method in brief: as §1
# [3] = target: Major prion protein (Mesocricetus auratus) (UniProt P04273); experiment: Reduction of thioflavin T binding to Syrian hamster prion protein (109-149) at 10 uM after 10 mins by fluorescence assay
# Method in brief: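 Peptide at 1.0 µM was incubated with compound at 10 µM in pH 5.0 buffer. After 10 min, thioflavin T was added to 20 µM final. Emission was recorded from 470–520 nm with excitation at 450 nm. The integrated spectral area was corrected for probe emission without peptide. Values are means of three experiments.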
# [4] = target: Major prion protein (Mesocricetus auratus) (UniProt P04273); experiment: Inhibition of Syrian hamster prion protein (109-149) aggregation assessed as changes in light scattering at 0.1 uM by spectrofluorimetric analysis relative to control; method in brief: as §1
# [5] = target: Major prion protein (Mesocricetus auratus) (UniProt P04273); experiment: Inhibition of Syrian hamster prion protein (109-149) aggregation assessed as changes in light scattering at 0.2 uM by spectrofluorimetric analysis relative to control; method in brief: as §1
SMILES,inhibition [1],C50 [2],Activity [3],inhibition [4],inhibition [5]
CNc1ccnc2cc(Cl)ccc12,38.6%,> 0.9 µM,Active,–,–
Clc1ccc2c(NC3CCCC3)ccnc2c1,–,> 1 µM,Active,–,–
CCN(CC)CCNc1ccnc2cc(SC(F)(F)F)ccc12,54%,> 1 µM,–,–,–
OCCNc1ccnc2cc(Cl)ccc12,97%,> 1 µM,Active,–,–
Nc1ccnc2cc(Cl)ccc12,8.4%,0.2 µM,Active,50%,50%
NCCNc1ccnc2cc(Cl)ccc12,7.9%,0.1 µM,Active,50%,50%
CN(C)CCNc1ccnc2cc(Cl)ccc12,82%,> 1 µM,–,–,–
